Reference: ChEMBL document CHEMBL1138650, “Inactivation of human S-adenosylhomocysteine hydrolase by covalent labeling of cysteine 195 with thionucleoside derivatives” (Bioorg Med Chem Lett, 2004)
pKi: −log10 of the molar value.

Key:
Adenosylhomocysteinase [1] = biological target: T1, Adenosylhomocysteinase (Homo sapiens, UniProt P23526); test: Inactivation rate constant for human placental S-adenosyl-homocysteine hydrolase
How it was run: (§1)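 Recombinant human placental enzyme, purified to homogeneity, at 2 µM, preincubated at 37°C with inhibitor at various concentrations and times in 20 mM potassium phosphate pH 7.5, 1 mM EDTA. Ki and kinact come from a double reciprocal plot of pseudo-first-order inactivation rate versus 1/[I].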
Target sequence in this assay (P23526 2-432 limits assumed): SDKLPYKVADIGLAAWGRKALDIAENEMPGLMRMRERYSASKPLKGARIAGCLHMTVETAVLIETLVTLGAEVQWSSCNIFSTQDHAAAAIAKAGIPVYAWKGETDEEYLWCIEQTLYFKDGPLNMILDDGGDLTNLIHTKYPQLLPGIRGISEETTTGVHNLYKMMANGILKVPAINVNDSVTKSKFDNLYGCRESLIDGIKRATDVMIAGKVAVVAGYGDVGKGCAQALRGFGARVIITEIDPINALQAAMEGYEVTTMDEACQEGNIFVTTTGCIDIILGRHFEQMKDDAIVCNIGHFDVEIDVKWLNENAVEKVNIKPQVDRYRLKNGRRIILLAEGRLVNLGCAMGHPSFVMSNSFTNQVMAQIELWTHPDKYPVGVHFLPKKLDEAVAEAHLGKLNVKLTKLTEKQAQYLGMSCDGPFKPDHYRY

Adenosylhomocysteinase [2] = biological target: T1, Adenosylhomocysteinase; test: Binding affinity for human placental S-adenosyl-homocysteine hydrolase; how it was run: as §1
Target sequence in this assay (P23526 whole entry): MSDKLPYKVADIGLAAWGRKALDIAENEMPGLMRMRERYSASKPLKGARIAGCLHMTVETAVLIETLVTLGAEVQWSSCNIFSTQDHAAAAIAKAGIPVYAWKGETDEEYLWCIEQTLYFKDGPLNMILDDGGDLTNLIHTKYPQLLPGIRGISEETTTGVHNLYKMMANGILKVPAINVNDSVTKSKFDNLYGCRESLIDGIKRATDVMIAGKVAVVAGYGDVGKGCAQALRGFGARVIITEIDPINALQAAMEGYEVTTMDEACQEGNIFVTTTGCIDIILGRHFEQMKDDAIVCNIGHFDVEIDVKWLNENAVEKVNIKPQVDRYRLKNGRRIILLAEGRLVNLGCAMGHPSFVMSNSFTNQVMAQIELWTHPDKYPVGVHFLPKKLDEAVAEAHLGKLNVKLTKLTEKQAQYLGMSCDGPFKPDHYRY

Kinact (Adenosylhomocysteinase [1]) [min⁻¹] | pKi (Adenosylhomocysteinase [2]) | SMILES
0.05 | 4.72 | CSSC[C@H]1OC(n2cnc3c(N)ncnc32)[C@H](O)[C@@H]1O (stereo not given in full)
0.05 | 4.02 | Nc1ncnc2c1ncn2C1O[C@@H](CSSC[C@H]2OC(n3cnc4c(N)ncnc43)[C@H](O)[C@@H]2O)[C@H](O)[C@@H]1O (stereo not given in full)
0.04 | 5.40 | Nc1ncnc2c1ncn2C1O[C@H](CS)[C@@H](O)[C@H]1O (stereo not given in full)

SMILES | Kinact (Adenosylhomocysteinase [1]) [min⁻¹] | pKi (Adenosylhomocysteinase [2])
Nc1ncnc2c1ncn2C1O[C@H]([C@H]2CS2)[C@@H](O)[C@H]1O (stereo not given in full) | 0.03 | 4.30
Nc1ncnc2c1ncn2C1OC([C@@H]2CS2)[C@@H](O)[C@H]1O (single isomer, unassigned) | 0.1 | 3.98
